Tests used:
Hormone-sensitive lipase = biological target: T1, Hormone-sensitive lipase (Homo sapiens, UniProt Q05469); assay: Inhibition of human recombinant hormone sensitive lipase.
T1 sequence (Q05469 whole entry): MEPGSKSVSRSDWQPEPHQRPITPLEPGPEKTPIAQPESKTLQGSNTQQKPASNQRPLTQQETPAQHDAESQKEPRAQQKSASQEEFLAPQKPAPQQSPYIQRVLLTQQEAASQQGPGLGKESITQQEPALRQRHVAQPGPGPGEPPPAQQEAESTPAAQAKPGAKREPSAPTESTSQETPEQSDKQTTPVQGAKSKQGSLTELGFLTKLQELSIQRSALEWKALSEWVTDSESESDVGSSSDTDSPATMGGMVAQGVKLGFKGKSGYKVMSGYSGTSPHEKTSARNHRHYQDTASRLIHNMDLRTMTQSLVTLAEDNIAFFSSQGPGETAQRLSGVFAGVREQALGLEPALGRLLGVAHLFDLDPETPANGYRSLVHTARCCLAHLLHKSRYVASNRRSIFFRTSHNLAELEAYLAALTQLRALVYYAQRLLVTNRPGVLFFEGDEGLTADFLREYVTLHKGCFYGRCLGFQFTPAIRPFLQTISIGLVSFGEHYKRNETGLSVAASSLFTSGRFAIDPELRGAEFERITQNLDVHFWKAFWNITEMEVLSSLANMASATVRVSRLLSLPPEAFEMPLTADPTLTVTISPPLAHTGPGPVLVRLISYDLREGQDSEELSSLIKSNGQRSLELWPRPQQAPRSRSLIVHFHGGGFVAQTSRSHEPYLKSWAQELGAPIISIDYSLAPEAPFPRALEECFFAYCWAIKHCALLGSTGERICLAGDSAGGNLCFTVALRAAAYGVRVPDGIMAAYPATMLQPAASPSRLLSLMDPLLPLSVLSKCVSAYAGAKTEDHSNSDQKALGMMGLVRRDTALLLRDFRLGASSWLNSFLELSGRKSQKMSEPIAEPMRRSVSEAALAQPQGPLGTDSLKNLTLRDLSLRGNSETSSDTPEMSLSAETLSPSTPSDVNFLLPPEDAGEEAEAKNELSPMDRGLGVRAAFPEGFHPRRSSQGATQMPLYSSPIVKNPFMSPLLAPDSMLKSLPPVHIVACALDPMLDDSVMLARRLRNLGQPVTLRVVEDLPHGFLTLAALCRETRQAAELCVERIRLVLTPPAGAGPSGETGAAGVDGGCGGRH
Method in brief: (§1)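 Purified recombinant human HSL (specific activity 2.6 U/mg protein) with triolein substrate. Activity measured at 37 °C as ³H-oleic acid release over time from a ³H-trioleoylglycerol emulsion stabilized with phospholipids. Bovine serum albumin served as fatty acid acceptor.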

[1] = biological target: T2, Hormone-sensitive lipase (Homo sapiens) (UniProt Q05469); assay: Inhibition of recombinant human hormone sensitive lipase (HSL); parameters: concentration or dose not given beside the values; details: concentration not given here; method in brief: as §1
T2 sequence (whole entry): T1 sequence (Q05469 whole entry)

Row | Compound | IC50 (Hormone-sensitive lipase) [µM] | inhibition [1] [%]
1 | O=C(Cc1ccc(OC(=O)NN2CCOCC2)cc1)OCc1ccccc1 | 0.005 | 100
2 | CN(C(=O)Oc1ccc(Cl)cc1)N1CCc2ccccc2C1 | – | 2
3 | CC1c2ccccc2CCN1NC(=O)Oc1ccc(Cl)cc1 (stereo unspecified) | 0.032 | 91
4 | CN1CCN(NC(=O)Oc2ccc(Cl)cc2)CC1 | 0.515 | 98
5 | CCCC(=O)Nc1ccc(OC(=O)NN2CCOCC2)cc1 | 3.2 | 84
6 | O=C(NN1CCOCC1)Oc1ccc(Cl)cc1 | 0.184 | 99
7 | O=C(NN1CCOCC1)Oc1ccc(NC(=O)C2CCCCC2)cc1 | 0.01 | 99
8 | O=C(NN1CCc2ccccc2C1)Oc1ccccc1 | 0.205 | –
9 | CC(C)(C)CC(=O)Nc1ccc(OC(=O)NN2CCOCC2)cc1 | 0.047 | 99
10 | CC(C)(C)C1CCC(C(=O)Nc2ccc(OC(=O)NN3CCOCC3)cc2)CC1 (stereo unspecified) | 0.001 | 100
11 | O=C(NN1CCc2ccccc2C1)Oc1ccc(Cc2ccccc2)cc1 | 0.097 | 97
12 | COC(=O)Cc1ccc(OC(=O)NN2CCOCC2)cc1 | 0.716 | 95
13 | CC(=O)Nc1ccc(OC(=O)NN2CCOCC2)cc1 | – | 20
14 | O=C(NN1CCCCC1)Oc1ccc(Cl)cc1 | – | 99
15 | CC1Cc2ccccc2CN1NC(=O)Oc1ccc(Cl)cc1 (stereo unspecified) | 0.035 | 99

Further lines, results first:

Row | IC50 (Hormone-sensitive lipase) [µM] | inhibition [1] [%] | Compound
16 | – | 3 | O=C(NN1CCc2ccccc2C1)Oc1c(Cl)cccc1Cl
17 | – | 98 | O=C(NN1CCc2ccccc2C1)Oc1ccc(Cl)cc1
18 | – | 9 | CCOC(=O)NN1CCc2ccccc2C1
19 | – | 8 | CC(C)(C)OC(=O)NN1CCc2ccccc2C1
20 | – | 97 | COc1ccc(OC(=O)NN2CCc3ccccc3C2)cc1
21 | – | 7 | CC(=O)Nc1ccc(OC(=O)NN2CCc3ccccc3C2)cc1
22 | 0.138 | 99 | CCOC(=O)Cc1ccc(OC(=O)NN2CCOCC2)cc1
23 | – | 21 | O=C(NN1CCc2ccccc2C1)Oc1ccc(C(=O)c2ccccc2)cc1
24 | – | 76 | COc1ccccc1OC(=O)NN1CCc2ccccc2C1
25 | – | 4 | O=C(NN1CCc2ccccc2C1)OCc1ccccc1
26 | – | 57 | COC(=O)c1ccc(OC(=O)NN2CCc3ccccc3C2)cc1
27 | 0.024 | 100 | O=C(NN1CCCC1)Oc1ccc(Cl)cc1
28 | – | 98 | CC(C)(C)OC(=O)Nc1ccc(OC(=O)NN2CCc3ccccc3C2)cc1
